# Experimental data reported in paper PMC9271465 (ESMO Open, 2022).
# Experiment: phase I dose-escalation: safety and tolerability
# Format: in vivo, patients
# Procedure, shortened: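 Patients receiving ≥1 oral dose (25–300 mg/day) formed the safety set. Dosing was a single dose on day 1, then 21-day continuous daily dosing after 7 days. AEs graded by CTCAE v4.03. DLT window ran from day 1 of cycle 0 to day 21 of cycle 1 (28 days). ECGs were taken before and 1, 2, 4, 6, 10 and 24 h after the first dose.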
compound,measurement,setting,value
C=CC(=O)Nc1cc(Nc2ncc(Cl)c(Nc3ccccc3C(=O)C(=O)N(C)C)n2)c(OC)cc1N1CCN(C)CC1 [BPI-15086],"TRAE, Grade 3 and 4: Hyperglycemia",25 mg/day (n = 1),0 n (%)
same,"TRAE, Grade 3 and 4: any",25 mg/day (n = 1),0 n (%)
same,"TRAE, all grades: Anemia",25 mg/day (n = 1),0 n (%)
same,"TRAE, all grades: Decreased appetite",25 mg/day (n = 1),1 (100.0) n (%)
same,"TRAE, all grades: Decreased total protein",25 mg/day (n = 1),0 n (%)
same,"TRAE, all grades: Diarrhea",25 mg/day (n = 1),0 n (%)
same,"TRAE, all grades: Elevated ALT",25 mg/day (n = 1),0 n (%)
same,"TRAE, all grades: Elevated blood glucose",25 mg/day (n = 1),0 n (%)
same,"TRAE, all grades: Elevated blood triglycerides",25 mg/day (n = 1),0 n (%)
same,"TRAE, all grades: Elevated blood uric acid",25 mg/day (n = 1),0 n (%)
same,"TRAE, all grades: Elevated conjugated bilirubin",25 mg/day (n = 1),0 n (%)
same,"TRAE, all grades: Elevated serum creatinine",25 mg/day (n = 1),0 n (%)
same,"TRAE, all grades: Elevated γ-glutamyltransferase",25 mg/day (n = 1),0 n (%)
same,"TRAE, all grades: Hyperglycemia",25 mg/day (n = 1),0 n (%)
same,"TRAE, all grades: Hypoalbuminemia",25 mg/day (n = 1),0 n (%)
same,"TRAE, all grades: Nausea",25 mg/day (n = 1),0 n (%)
same,"TRAE, all grades: Proteinuria",25 mg/day (n = 1),0 n (%)
same,"TRAE, all grades: Vomiting",25 mg/day (n = 1),0 n (%)
same,"TRAE, all grades: any",25 mg/day (n = 1),1 (100.0) n (%)
same,"TRAE, Grade 3 and 4: Hyperglycemia",50 mg/day (n = 3),0 n (%)
same,"TRAE, Grade 3 and 4: any",50 mg/day (n = 3),0 n (%)
same,"TRAE, all grades: Anemia",50 mg/day (n = 3),0 n (%)
same,"TRAE, all grades: Decreased appetite",50 mg/day (n = 3),0 n (%)
same,"TRAE, all grades: Decreased total protein",50 mg/day (n = 3),0 n (%)
same,"TRAE, all grades: Diarrhea",50 mg/day (n = 3),0 n (%)
same,"TRAE, all grades: Elevated ALT",50 mg/day (n = 3),0 n (%)
same,"TRAE, all grades: Elevated blood glucose",50 mg/day (n = 3),1 (33.3) n (%)
same,"TRAE, all grades: Elevated blood triglycerides",50 mg/day (n = 3),0 n (%)
same,"TRAE, all grades: Elevated blood uric acid",50 mg/day (n = 3),0 n (%)
same,"TRAE, all grades: Elevated conjugated bilirubin",50 mg/day (n = 3),0 n (%)
same,"TRAE, all grades: Elevated serum creatinine",50 mg/day (n = 3),1 (33.3) n (%)
same,"TRAE, all grades: Elevated γ-glutamyltransferase",50 mg/day (n = 3),0 n (%)
same,"TRAE, all grades: Hyperglycemia",50 mg/day (n = 3),0 n (%)
same,"TRAE, all grades: Hypoalbuminemia",50 mg/day (n = 3),0 n (%)
same,"TRAE, all grades: Nausea",50 mg/day (n = 3),1 (33.3) n (%)
same,"TRAE, all grades: Proteinuria",50 mg/day (n = 3),0 n (%)
same,"TRAE, all grades: Vomiting",50 mg/day (n = 3),0 n (%)
same,"TRAE, all grades: any",50 mg/day (n = 3),2 (66.7) n (%)
same,"TRAE, Grade 3 and 4: Hyperglycemia",100 mg/day (n = 3),0 n (%)
same,"TRAE, Grade 3 and 4: any",100 mg/day (n = 3),0 n (%)
same,"TRAE, all grades: Anemia",100 mg/day (n = 3),0 n (%)
same,"TRAE, all grades: Decreased appetite",100 mg/day (n = 3),0 n (%)
same,"TRAE, all grades: Decreased total protein",100 mg/day (n = 3),1 (33.3) n (%)
same,"TRAE, all grades: Diarrhea",100 mg/day (n = 3),0 n (%)
same,"TRAE, all grades: Elevated ALT",100 mg/day (n = 3),0 n (%)
same,"TRAE, all grades: Elevated blood glucose",100 mg/day (n = 3),0 n (%)
same,"TRAE, all grades: Elevated blood triglycerides",100 mg/day (n = 3),0 n (%)
same,"TRAE, all grades: Elevated blood uric acid",100 mg/day (n = 3),1 (33.3) n (%)
same,"TRAE, all grades: Elevated conjugated bilirubin",100 mg/day (n = 3),0 n (%)
same,"TRAE, all grades: Elevated serum creatinine",100 mg/day (n = 3),1 (33.3) n (%)
same,"TRAE, all grades: Elevated γ-glutamyltransferase",100 mg/day (n = 3),0 n (%)
same,"TRAE, all grades: Hyperglycemia",100 mg/day (n = 3),0 n (%)
same,"TRAE, all grades: Hypoalbuminemia",100 mg/day (n = 3),0 n (%)
same,"TRAE, all grades: Nausea",100 mg/day (n = 3),1 (33.3) n (%)
same,"TRAE, all grades: Proteinuria",100 mg/day (n = 3),0 n (%)
same,"TRAE, all grades: Vomiting",100 mg/day (n = 3),1 (33.3) n (%)
same,"TRAE, all grades: any",100 mg/day (n = 3),3 (100.0) n (%)
same,"TRAE, Grade 3 and 4: Hyperglycemia",200 mg/day (n = 7),0 n (%)
same,"TRAE, Grade 3 and 4: any",200 mg/day (n = 7),0 n (%)
same,"TRAE, all grades: Anemia",200 mg/day (n = 7),3 (42.9) n (%)
same,"TRAE, all grades: Decreased appetite",200 mg/day (n = 7),1 (14.3) n (%)
same,"TRAE, all grades: Decreased total protein",200 mg/day (n = 7),2 (28.6) n (%)
same,"TRAE, all grades: Diarrhea",200 mg/day (n = 7),2 (28.6) n (%)
same,"TRAE, all grades: Elevated ALT",200 mg/day (n = 7),1 (14.3) n (%)
same,"TRAE, all grades: Elevated blood glucose",200 mg/day (n = 7),2 (28.6) n (%)
same,"TRAE, all grades: Elevated blood triglycerides",200 mg/day (n = 7),2 (28.6) n (%)
same,"TRAE, all grades: Elevated blood uric acid",200 mg/day (n = 7),3 (42.9) n (%)
same,"TRAE, all grades: Elevated conjugated bilirubin",200 mg/day (n = 7),2 (28.6) n (%)
same,"TRAE, all grades: Elevated serum creatinine",200 mg/day (n = 7),2 (28.6) n (%)
same,"TRAE, all grades: Elevated γ-glutamyltransferase",200 mg/day (n = 7),2 (28.6) n (%)
same,"TRAE, all grades: Hyperglycemia",200 mg/day (n = 7),0 n (%)
same,"TRAE, all grades: Hypoalbuminemia",200 mg/day (n = 7),5 (71.4) n (%)
same,"TRAE, all grades: Nausea",200 mg/day (n = 7),1 (14.3) n (%)
same,"TRAE, all grades: Proteinuria",200 mg/day (n = 7),3 (42.9) n (%)
same,"TRAE, all grades: Vomiting",200 mg/day (n = 7),1 (14.3) n (%)
same,"TRAE, all grades: any",200 mg/day (n = 7),7 (100.0) n (%)
same,"TRAE, Grade 3 and 4: Hyperglycemia",300 mg/day (n = 3),1 (33.3) n (%)
same,"TRAE, Grade 3 and 4: any",300 mg/day (n = 3),1 (33.3) n (%)
same,"TRAE, all grades: Anemia",300 mg/day (n = 3),0 n (%)
same,"TRAE, all grades: Decreased appetite",300 mg/day (n = 3),3 (100.0) n (%)
same,"TRAE, all grades: Decreased total protein",300 mg/day (n = 3),0 n (%)
same,"TRAE, all grades: Diarrhea",300 mg/day (n = 3),1 (33.3) n (%)
same,"TRAE, all grades: Elevated ALT",300 mg/day (n = 3),1 (33.3) n (%)
same,"TRAE, all grades: Elevated blood glucose",300 mg/day (n = 3),0 n (%)
same,"TRAE, all grades: Elevated blood triglycerides",300 mg/day (n = 3),0 n (%)
same,"TRAE, all grades: Elevated blood uric acid",300 mg/day (n = 3),0 n (%)
same,"TRAE, all grades: Elevated conjugated bilirubin",300 mg/day (n = 3),0 n (%)
same,"TRAE, all grades: Elevated serum creatinine",300 mg/day (n = 3),0 n (%)
same,"TRAE, all grades: Elevated γ-glutamyltransferase",300 mg/day (n = 3),0 n (%)
same,"TRAE, all grades: Hyperglycemia",300 mg/day (n = 3),3 (100.0) n (%)
same,"TRAE, all grades: Hypoalbuminemia",300 mg/day (n = 3),0 n (%)
same,"TRAE, all grades: Nausea",300 mg/day (n = 3),3 (100.0) n (%)
same,"TRAE, all grades: Proteinuria",300 mg/day (n = 3),0 n (%)
same,"TRAE, all grades: Vomiting",300 mg/day (n = 3),2 (66.7) n (%)
same,"TRAE, all grades: any",300 mg/day (n = 3),3 (100.0) n (%)
same,maximum tolerated dose (MTD),25-300 mg/day,not reached
same,dose-limiting toxicities (DLTs),"28-day evaluation period, any dose level 25-300 mg/day",No DLTs were observed
same,"treatment-related serious AE (hyperglycemia), patients",300-mg/day group,one
same,"TRAE, Grade 3 and 4: Hyperglycemia",All (n = 17),1 (5.9) n (%)
same,"TRAE, Grade 3 and 4: any",All (n = 17),1 (5.9) n (%)
same,"TRAE, all grades: Anemia",All (n = 17),3 (17.6) n (%)
same,"TRAE, all grades: Decreased appetite",All (n = 17),5 (29.4) n (%)
same,"TRAE, all grades: Decreased total protein",All (n = 17),3 (17.6) n (%)
same,"TRAE, all grades: Diarrhea",All (n = 17),3 (17.6) n (%)
same,"TRAE, all grades: Elevated ALT",All (n = 17),2 (11.8) n (%)
same,"TRAE, all grades: Elevated blood glucose",All (n = 17),3 (17.6) n (%)
same,"TRAE, all grades: Elevated blood triglycerides",All (n = 17),2 (11.8) n (%)
same,"TRAE, all grades: Elevated blood uric acid",All (n = 17),4 (23.5) n (%)
same,"TRAE, all grades: Elevated conjugated bilirubin",All (n = 17),2 (11.8) n (%)
same,"TRAE, all grades: Elevated serum creatinine",All (n = 17),4 (23.5) n (%)
same,"TRAE, all grades: Elevated γ-glutamyltransferase",All (n = 17),2 (11.8) n (%)
same,"TRAE, all grades: Hyperglycemia",All (n = 17),3 (17.6) n (%)
same,"TRAE, all grades: Hypoalbuminemia",All (n = 17),5 (29.4) n (%)
same,"TRAE, all grades: Nausea",All (n = 17),6 (35.3) n (%)
same,"TRAE, all grades: Proteinuria",All (n = 17),3 (17.6) n (%)
same,"TRAE, all grades: Vomiting",All (n = 17),4 (23.5) n (%)
same,"TRAE, all grades: any",All (n = 17),16 (94.1) n (%)
same,AEs leading to drug discontinuation,all 17 patients,no adverse events (AEs) causing drug discontinuation were seen
same,"TRAE: anemia, patients",all 17 patients,17.6%
same,"TRAE: decreased appetite, patients",all 17 patients,29.4%
same,"TRAE: decreased total protein, patients",all 17 patients,17.6%
same,"TRAE: diarrhea, patients",all 17 patients,17.6%
same,"TRAE: elevated alanine aminotransferase, patients",all 17 patients,11.8%
same,"TRAE: elevated blood glucose, patients",all 17 patients,17.6%
same,"TRAE: elevated blood triglycerides, patients",all 17 patients,11.8%
same,"TRAE: elevated blood uric acid, patients",all 17 patients,23.5%
same,"TRAE: elevated conjugated bilirubin, patients",all 17 patients,11.8%
same,"TRAE: elevated serum creatinine, patients",all 17 patients,23.5%
same,"TRAE: elevated γ-glutamyltransferase, patients",all 17 patients,11.8%
same,"TRAE: hyperglycemia, patients",all 17 patients,17.6%
same,"TRAE: hypoalbuminemia, patients",all 17 patients,29.4%
same,"TRAE: nausea, patients",all 17 patients,35.3%
same,"TRAE: proteinuria, patients",all 17 patients,17.6%
same,"TRAE: vomiting, patients",all 17 patients,23.5%
same,patients with diarrhea,all 17 patients,3/17
same,patients with rash/pruritis,all 17 patients,no patient
same,"Serious AEs, patients",all 17 patients (two patients),11.8%
